# Assay results taken from ChEMBL document CHEMBL4229344 (Eur J Med Chem, 2018).
# Key:
# [1] = target: Phosphorylase b kinase gamma catalytic chain, liver/testis isoform (Homo sapiens) (UniProt P15735); test: Binding affinity to wild-type human partial length PHKG2 (M1 to W300 residues) expressed in bacterial expression system assessed as residual binding level at 1 uM by Kinomescan method relative to control
# Procedure, shortened: (§1)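 KINOMEscan competition binding against a panel of 468 purified kinases/mutants, compound tested at 1 μM; readout is relative binding activity versus control.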
# [2] = target: NUAK family SNF1-like kinase 1 (Homo sapiens) (UniProt O60285); test: Binding affinity to wild-type human partial length ARK5 (E25 to I332 residues) expressed in bacterial expression system assessed as residual binding level at 1 uM by Kinomescan method relative to control
# Procedure, shortened: (§2)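 Single-concentration KINOMEscan (DiscoverX) binding screen at 1 μM against a panel of 468 purified kinases and mutants. The read-out is binding relative to control.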
# [3] = target: SNF-related serine/threonine-protein kinase (Homo sapiens) (UniProt Q9NRH2); test: Binding affinity to wild-type human partial length SNRK (M1 to E339 residues) expressed in mammalian expression system assessed as residual binding level at 1 uM by Kinomescan method relative to control
# [4] = target: Ephrin type-B receptor 1 (Homo sapiens) (UniProt P54762); test: Binding affinity to wild-type human partial length EPHB1 (P589 to T911 residues) expressed in bacterial expression system assessed as residual binding level at 1 uM by Kinomescan method relative to control
# [5] = target: Aurora kinase C (Homo sapiens) (UniProt Q9UQB9); test: Binding affinity to wild-type human full length AURKC (M1 to S275 residues) expressed in bacterial expression system assessed as residual binding level at 1 uM by Kinomescan method relative to control
# Procedure, shortened: (§3)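 Single-concentration (1 μM) competition-binding screen run by KINOMEscan against a panel of 468 purified kinases and mutants. The read-out is the relative binding activity of the test compound to each kinase.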
# EOL1 = test: Antitumor activity against human EOL-1 cells xenografted in nu/nu mouse assessed as tumor growth inhibition at 25 to 100 mg/kg/day, ip; format: functional, organism-based
# Procedure, shortened: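 Female nu/nu mice, six weeks old; 5 million EOL-1 cells in PBS mixed 1:1 with Matrigel, injected subcutaneously in the right flank. Dosing began once tumors reached 200–400 mm3, with randomization into groups of 6. Daily IP dosing at 25.0, 50.0 or 100 mg/kg/d in 0.5% methocellulose/0.4% Tween80 in water, or vehicle alone, for 14 days. Tumor volume = (W2×L)/2, measured daily. Final tumor weights were also recorded.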
# [6] = target: Serine/threonine-protein kinase Nek6 (Homo sapiens) (UniProt Q9HC98); test: Binding affinity to wild-type human full length NEK6 (M8 to T313 residues) expressed in bacterial expression system assessed as residual binding level at 1 uM by Kinomescan method relative to control; procedure, shortened: as §2
# [7] = target: Mast/stem cell growth factor receptor Kit (Homo sapiens, UniProt P10721); test: Binding affinity to wild-type human partial length KIT (I571 to D952 residues) expressed in bacterial expression system assessed as residual binding level at 1 uM by Kinomescan method relative to control
# [8] = target: Platelet-derived growth factor receptor alpha (Homo sapiens, UniProt P16234); test: Binding affinity to wild-type human partial length PDGFRalpha (V575 to D1002 residues) expressed in mammalian expression system assessed as residual binding level at 1 uM by Kinomescan method relative to control; procedure, shortened: as §1
# [9] = target: Dual specificity protein kinase TTK (Homo sapiens) (UniProt P33981); test: Binding affinity to wild-type human partial length TTK (N505 to V798 residues) expressed in bacterial expression system assessed as residual binding level at 1 uM by Kinomescan method relative to control
# [10] = target: Serine/threonine-protein kinase TAO2 (Homo sapiens) (UniProt Q9UL54); test: Binding affinity to wild-type human partial length TAOK2 (M1 to A320 residues) expressed in mammalian expression system assessed as residual binding level at 1 uM by Kinomescan method relative to control
# [11] = target: SRSF protein kinase 1 (Homo sapiens) (UniProt Q96SB4); test: Binding affinity to wild-type human full length SRPK1 (M1 to S655 residues) expressed in bacterial expression system assessed as residual binding level at 1 uM by Kinomescan method relative to control
# Procedure, shortened: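 KINOMEscan competition binding against 468 purified kinases/mutants, test compound at 1 µM; residual binding relative to control.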
# [12] = target: Serine/threonine-protein kinase D3 (Homo sapiens) (UniProt O94806); test: Binding affinity to wild-type human partial length PRKD3 (S543 to E863 residues) expressed in bacterial expression system assessed as residual binding level at 1 uM by Kinomescan method relative to control
# [13] = target: Dual specificity tyrosine-phosphorylation-regulated kinase 1A (Homo sapiens) (UniProt Q13627); test: Binding affinity to wild-type human partial length DYRK1A (H129 to S509 residues) expressed in mammalian expression system assessed as residual binding level at 1 uM by Kinomescan method relative to control
# [14] = target: Fibroblast growth factor receptor 3 (Homo sapiens) (UniProt P22607); test: Binding affinity to wild-type human partial length FGFR3 (R442 to S771 residues) expressed in bacterial expression system assessed as residual binding level at 1 uM by Kinomescan method relative to control
# [15] = system: Mast/stem cell growth factor receptor Kit (Homo sapiens), P10721 [A829P]; test: Binding affinity to human partial length KIT A829P mutant (I571 to D952 residues) expressed in mammalian expression system assessed as residual binding level at 1 uM by Kinomescan method relative to control
# Procedure, shortened: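 Kinome-wide single-concentration binding screen (KINOMEscan) at 1 μM against a panel of 468 purified kinases and mutants. Read-out is relative binding of each kinase compared with control. Selectivity across the panel was summarised as an S(10) score.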
# [16] = target: Serine/threonine-protein kinase pim-1 (Homo sapiens) (UniProt P11309); test: Binding affinity to wild-type human partial length PIM1 (A15 to K313 residues) expressed in bacterial expression system assessed as residual binding level at 1 uM by Kinomescan method relative to control
# [17] = target: Serine/threonine-protein kinase Nek11 (Homo sapiens) (UniProt Q8NG66); test: Binding affinity to wild-type human partial length NEK11 (M1 to E313 residues) expressed in mammalian expression system assessed as residual binding level at 1 uM by Kinomescan method relative to control
# [18] = target: G protein-coupled receptor kinase 3 (Homo sapiens) (UniProt P35626); test: Binding affinity to wild-type human full length GRK3 (M1 to L688 residues) expressed in mammalian expression system assessed as residual binding level at 1 uM by Kinomescan method relative to control; procedure, shortened: as §3
# NCI-H1703 = test: Antiproliferative activity against human NCI-H1703 cells after 72 hrs by CellTiter-Glo or CCK-8 assay; format: functional; conditions: NCI-H1703, 72 h
# Procedure, shortened: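 Cells in RPMI 1640 with 10% FBS at 37 °C, 5% CO2, seeded at 1–3 × 10^4 cells/mL with serial compound dilutions for 72 h. Viability read by CellTiter-Glo luminescence or CCK-8 absorbance (450/655 nm), normalized to DMSO control.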
compound,measurement,setting,value
Cc1ccc(NC(=O)c2ccc(CN(CCN(C)C)C(=O)c3cccnc3)cc2)cc1Nc1nccc(-c2cccnc2)n1,Activity,[1],89%
same,Activity,[2],93%
same,Activity,[3],100%
same,Activity,[4],100%
same,Activity,[5],97%
same,TGI,EOL1,Dose-dependent effect
same,Activity,[6],90%
same,Activity,[7],2.2%
same,Activity,[8],6.8%
same,Activity,[9],81%
same,Activity,[10],77%
same,Activity,[11],92%
same,Activity,[12],100%
same,Activity,[13],100%
same,Activity,[14],100%
same,Activity,[15],81%
same,Activity,[16],98%
same,Activity,[17],100%
same,Activity,[18],98%
same,GI50,NCI-H1703,5.37 µM
